# Reference: ChEMBL document CHEMBL1125797, “Synthesis, characterization and myocardial uptake of cationic bis(arene)technetium(I) complexes” (J Med Chem, 1991)
# Legend:
# [1] = system: Rattus norvegicus; experiment: Biodistribution of compound in rat blood after 5 min of administration.; type: ADME, organism-based; details: in vivo
# Method in brief: (§1)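 Female Sprague-Dawley rats (150–200 g) received the complex in normal saline (~12.5 μCi/mL) through a lateral tail vein at ~25 μCi/kg. Rats were killed by cervical dislocation 5 min after injection. Tissues were washed with saline, blotted, weighed and γ-counted to give percent injected dose/g tissue.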
# [2] = system: Rattus norvegicus; experiment: Biodistribution of compound in rat heart after 5 min of administration.; type: ADME, organism-based; details: in vivo; method in brief: as §1
# [3] = system: Rattus norvegicus; experiment: Biodistribution of compound in rat kidney after 5 min of administration.; type: ADME, organism-based; details: in vivo; method in brief: as §1
# [4] = system: Rattus norvegicus; experiment: Biodistribution of compound in rat lung after 5 min of administration.; type: ADME, organism-based; details: in vivo; method in brief: as §1
# [5] = Biodistribution of compound in rat muscle after 5 min of administration.; type: ADME, organism-based, Muscle tissue; details: in vivo; method in brief: as §1
# [6] = system: Rattus norvegicus; experiment: Biodistribution of compound in rat blood at 90 min after intravenous administration; type: ADME, organism-based; details: in vivo, 1.5 h
# Method in brief: (§2)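 Time course in Sprague-Dawley rats after lateral tail-vein injection of the 99mTc complex in normal saline (~12.5 μCi/mL) at ~25 μCi/kg. Tissues were sampled at the stated times, washed with saline, blotted, weighed and γ-counted to give percent injected dose per g. Values are averages of male and female rats.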
# [7] = system: Rattus norvegicus; experiment: Biodistribution of compound in rat urine at 1440 min after intravenous administration; type: ADME, organism-based; details: in vivo, 24 h
# Method in brief: (§3)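 Rats received the 99mTc complex in normal saline (~12.5 μCi/mL) by lateral tail vein injection at ~25 μCi/kg and were killed by cervical dislocation at the stated time. Tissues were washed with saline, blotted, weighed and γ-counted to give percent injected dose/g. Time-course values are averages of male and female rats.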
# [8] = system: Rattus norvegicus; experiment: Biodistribution of compound in rat urine at 360 min after intravenous administration; type: ADME, organism-based; details: in vivo, 6 h; method in brief: as §3
# [9] = system: Rattus norvegicus; experiment: Biodistribution of compound in rat blood at 1440 min after intravenous administration; type: ADME, organism-based; details: in vivo, 24 h; method in brief: as §2
# [10] = system: Rattus norvegicus; experiment: Biodistribution of compound in rat blood at 180 min after intravenous administration; type: ADME, organism-based; details: in vivo, 3 h; method in brief: as §2
# [11] = system: Rattus norvegicus; experiment: Biodistribution of compound in rat blood at 360 min after intravenous administration; type: ADME, organism-based; details: in vivo, 6 h; method in brief: as §2
# [12] = system: Rattus norvegicus; experiment: Biodistribution of compound in rat blood at 5 min after intravenous administration; type: ADME, organism-based; details: in vivo; method in brief: as §2
# [13] = system: Rattus norvegicus; experiment: Biodistribution of compound in rat gonads at 1440 min after intravenous administration; type: ADME, organism-based, Gonad; details: in vivo, 24 h; method in brief: as §2
# [14] = system: Rattus norvegicus; experiment: Biodistribution of compound in rat gonads at 180 min after intravenous administration; type: ADME, organism-based, Gonad; details: in vivo, 3 h; method in brief: as §2
# [15] = system: Rattus norvegicus; experiment: Biodistribution of compound in rat gonads at 360 min after intravenous administration; type: ADME, organism-based, Gonad; details: in vivo, 6 h; method in brief: as §2
# [16] = system: Rattus norvegicus; experiment: Biodistribution of compound in rat gonads at 45 min after intravenous administration; type: ADME, organism-based, Gonad; details: in vivo, 0.75 h; method in brief: as §2
# [17] = system: Rattus norvegicus; experiment: Biodistribution of compound in rat gonads at 5 min after intravenous administration; type: ADME, organism-based, Gonad; details: in vivo; method in brief: as §2
# [18] = system: Rattus norvegicus; experiment: Biodistribution of compound in rat gonads at 90 min after intravenous administration; type: ADME, organism-based, Gonad; details: in vivo, 1.5 h; method in brief: as §2
# [19] = system: Rattus norvegicus; experiment: Biodistribution of compound in rat heart at 1440 min after intravenous administration; type: ADME, organism-based; details: in vivo, 24 h; method in brief: as §2
# [20] = system: Rattus norvegicus; experiment: Biodistribution of compound in rat heart at 180 min after intravenous administration; type: ADME, organism-based; details: in vivo, 3 h; method in brief: as §2
# [21] = system: Rattus norvegicus; experiment: Biodistribution of compound in rat heart at 360 min after intravenous administration; type: ADME, organism-based; details: in vivo, 6 h; method in brief: as §2
# [22] = system: Rattus norvegicus; experiment: Biodistribution of compound in rat heart at 45 min after intravenous administration; type: ADME, organism-based; details: in vivo, 0.75 h; method in brief: as §2
# [23] = system: Rattus norvegicus; experiment: Biodistribution of compound in rat heart at 5 min after intravenous administration; type: ADME, organism-based; details: in vivo; method in brief: as §2
# [24] = system: Rattus norvegicus; experiment: Biodistribution of compound in rat heart at 90 min after intravenous administration; type: ADME, organism-based; details: in vivo, 1.5 h; method in brief: as §2
# [25] = system: Rattus norvegicus; experiment: Biodistribution of compound in rat kidney at 1440 min after intravenous administration; type: ADME, organism-based; details: in vivo, 24 h; method in brief: as §2
# [26] = system: Rattus norvegicus; experiment: Biodistribution of compound in rat kidney at 180 min after intravenous administration; type: ADME, organism-based; details: in vivo, 3 h; method in brief: as §2
# [27] = system: Rattus norvegicus; experiment: Biodistribution of compound in rat kidney at 360 min after intravenous administration; type: ADME, organism-based; details: in vivo, 6 h; method in brief: as §2
# [28] = system: Rattus norvegicus; experiment: Biodistribution of compound in rat kidney at 45 min after intravenous administration; type: ADME, organism-based; details: in vivo, 0.75 h; method in brief: as §2
# [29] = system: Rattus norvegicus; experiment: Biodistribution of compound in rat kidney at 5 min after intravenous administration; type: ADME, organism-based; details: in vivo; method in brief: as §2
# [30] = system: Rattus norvegicus; experiment: Biodistribution of compound in rat kidney at 90 min after intravenous administration; type: ADME, organism-based; details: in vivo, 1.5 h; method in brief: as §2
# [31] = system: Rattus norvegicus; experiment: Biodistribution of compound in rat liver at 1440 min after intravenous administration; type: ADME, organism-based; details: in vivo, 24 h; method in brief: as §2
# [32] = system: Rattus norvegicus; experiment: Biodistribution of compound in rat liver at 180 min after intravenous administration; type: ADME, organism-based; details: in vivo, 3 h; method in brief: as §2
# [33] = system: Rattus norvegicus; experiment: Biodistribution of compound in rat liver at 360 min after intravenous administration; type: ADME, organism-based; details: in vivo, 6 h; method in brief: as §3
# [34] = system: Rattus norvegicus; experiment: Biodistribution of compound in rat liver at 5 min after intravenous administration; type: ADME, organism-based; details: in vivo; method in brief: as §3
# [35] = system: Rattus norvegicus; experiment: Biodistribution of compound in rat liver at 90 min after intravenous administration; type: ADME, organism-based; details: in vivo, 1.5 h; method in brief: as §3
substance,measurement,setting,value
"Bis(1,2,3,5-tetramethylbenzene)technetium",Dose/g,[1],0.1%
same,Dose/g,[2],3.4%
same,Dose/g,[3],6.7%
same,Dose/g,[4],1.3%
same,Dose/g,[5],0.61%
same,Dose/ml,[6],0.3 % dose
same,Dose/ml,[7],20 % dose
same,Dose/ml,[8],11 % dose
same,Dose/ml,[9],0.07 % dose
same,Dose/ml,[10],0.19 % dose
same,Dose/ml,[11],0.15 % dose
same,Dose/ml,[12],1.06 % dose
same,Dose/g,[13],0.019 % dose
same,Dose/g,[14],0.58 % dose
same,Dose/g,[15],0.039 % dose
same,Dose/g,[16],0.089 % dose
same,Dose/g,[17],0.099 % dose
same,Dose/g,[18],0.074 % dose
same,Dose/g,[19],1.27 % dose
same,Dose/g,[20],2.44 % dose
same,Dose/g,[21],2.81 % dose
same,Dose/g,[22],2.83 % dose
same,Dose/g,[23],2.51 % dose
same,Dose/g,[24],2.78 % dose
same,Dose/g,[25],0.2 % dose
same,Dose/g,[26],2 % dose
same,Dose/g,[27],1.5 % dose
same,Dose/g,[28],5.4 % dose
same,Dose/g,[29],7.1 % dose
same,Dose/g,[30],3.9 % dose/organ
same,Dose/g,[31],0.2 % dose/organ
same,Dose/g,[32],1 % dose/organ
same,Dose/g,[33],0.9 % dose/organ
same,Dose/g,[34],5.6 % dose/organ
same,Dose/g,[35],2.5 % dose/organ
